Data as given in ChEMBL document CHEMBL2040768, “Synthesis, antimicrobial and cytotoxic activities of sulfone linked bis heterocycles” (Eur J Med Chem, 2012).
Activity calls are given as the source filed them. The rule behind the calls is not given here.

How the values were obtained:
A549 = assay: Cytotoxicity against human A549 cells up to 0.2 mM after 72 hrs by MTT assay
Klebsiella pneumoniae [1] = assay: Antibacterial activity against Klebsiella pneumoniae at 50 ug/ml after 24 hrs by agar well diffusion method; assay type: functional; settings: for zone of inhibition at 50 µg/mL: read-out: DIZ
Procedure, shortened: (§1)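 Agar well diffusion. Nutrient plates swabbed with 24 h broth culture of the bacterium; 6 mm wells bored and loaded with DMSO solutions of compound (wells at 50 and 100 per well). Chloramphenicol positive control, DMSO negative control. Plates held 37 °C, 24 h; inhibition zone diameter (mm) measured, mean of duplicates.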

Staphylococcus aureus [2] = assay: Antibacterial activity against Staphylococcus aureus at 100 ug/ml after 24 hrs by agar well diffusion method; assay type: functional; settings: for zone of inhibition at 100 µg/mL: read-out: DIZ
Procedure, shortened: as §1

Bacillus subtilis [3] = assay: Antibacterial activity against Bacillus subtilis at 50 ug/ml after 24 hrs by agar well diffusion method; assay type: functional; settings: for zone of inhibition at 50 µg/mL: read-out: DIZ
Procedure, shortened: as §1

Pseudomonas aeruginosa [4] = assay: Antibacterial activity against Pseudomonas aeruginosa at 50 ug/ml after 24 hrs by agar well diffusion method; assay type: functional; settings: for zone of inhibition at 50 µg/mL: read-out: DIZ
Procedure, shortened: as §1

Staphylococcus aureus [5] = assay: Antibacterial activity against Staphylococcus aureus at 50 ug/ml after 24 hrs by agar well diffusion method; assay type: functional; settings: for zone of inhibition at 50 µg/mL: read-out: DIZ
Procedure, shortened: as §1

Aspergillus niger [6] = assay: Antifungal activity against Aspergillus niger at 50 ug/ml after 48 hrs by agar well diffusion method; assay type: functional; settings: for zone of inhibition at 50 µg/mL: read-out: DIZ
Procedure, shortened: (§2)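 Fungal agar well diffusion. Plates swabbed with fungal culture, 6 mm wells filled with DMSO solutions of compound (50 and 100 per well). Ketoconazole positive and DMSO negative controls. Plates incubated 28 °C for 48 h; zone of inhibition diameter (mm) read, average of duplicates.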

Penicillium chrysogenum [7] = assay: Antifungal activity against Penicillium chrysogenum at 100 ug/ml after 48 hrs by agar well diffusion method; assay type: functional; settings: for zone of inhibition at 100 µg/mL: read-out: DIZ
Procedure, shortened: as §2

Penicillium chrysogenum [8] = assay: Antifungal activity against Penicillium chrysogenum at 50 ug/ml after 48 hrs by agar well diffusion method; assay type: functional; settings: for zone of inhibition at 50 µg/mL: read-out: DIZ
Procedure, shortened: as §2

Bacillus subtilis [9] = assay: Antibacterial activity against Bacillus subtilis at 100 ug/ml after 24 hrs by agar well diffusion method; assay type: functional; settings: for zone of inhibition at 100 µg/mL: read-out: DIZ
Procedure, shortened: as §1

Pseudomonas aeruginosa [10] = assay: Antibacterial activity against Pseudomonas aeruginosa at 100 ug/ml after 24 hrs by agar well diffusion method; assay type: functional; settings: for zone of inhibition at 100 µg/mL: read-out: DIZ
Procedure, shortened: as §1

Aspergillus niger [11] = assay: Antifungal activity against Aspergillus niger at 100 ug/ml after 48 hrs by agar well diffusion method; assay type: functional; settings: for zone of inhibition at 100 µg/mL: read-out: DIZ
Procedure, shortened: as §2

Klebsiella pneumoniae [12] = assay: Antibacterial activity against Klebsiella pneumoniae at 100 ug/ml after 24 hrs by agar well diffusion method; assay type: functional; settings: for zone of inhibition at 100 µg/mL: read-out: DIZ
Procedure, shortened: as §1

| Structure (SMILES) | Activity (A549) | zone of inhibition at 50 µg/mL (Klebsiella pneumoniae [1]) | zone of inhibition at 100 µg/mL (Staphylococcus aureus [2]) | zone of inhibition at 50 µg/mL (Bacillus subtilis [3]) | zone of inhibition at 50 µg/mL (Pseudomonas aeruginosa [4]) | zone of inhibition at 50 µg/mL (Staphylococcus aureus [5]) | zone of inhibition at 50 µg/mL (Aspergillus niger [6]) | zone of inhibition at 100 µg/mL (Penicillium chrysogenum [7]) | zone of inhibition at 50 µg/mL (Penicillium chrysogenum [8]) | zone of inhibition at 100 µg/mL (Bacillus subtilis [9]) | zone of inhibition at 100 µg/mL (Pseudomonas aeruginosa [10]) | zone of inhibition at 100 µg/mL (Aspergillus niger [11]) | zone of inhibition at 100 µg/mL (Klebsiella pneumoniae [12]) | also measured |
| --- | --- | --- | --- | --- | --- | --- | --- | --- | --- | --- | --- | --- | --- | --- |
| Cc1ccc(NS(=O)(=O)Cc2nnc(CS(=O)(=O)/C=C/S(=O)(=O)c3ccc(C)cc3)n2N)cc1 | inactive | 25 mm | 22 mm | 23 mm | 15 mm | 20 mm | 19 mm | 25 mm | 22 mm | 25 mm | 17 mm | 23 mm | 27 mm |  |
| Cc1ccc(NS(=O)(=O)Cc2nnc(CS(=O)(=O)C3CNN=C3S(=O)(=O)c3ccc(C)cc3)o2)cc1 (stereo unspecified) | inactive |  |  |  |  |  |  |  |  |  |  |  |  | diameter of the inhibition zone (DIZ) (Klebsiella pneumoniae [1]): inactive; diameter of the inhibition zone (DIZ) (Staphylococcus aureus [2]): inactive; diameter of the inhibition zone (DIZ) (Bacillus subtilis [3]): inactive; diameter of the inhibition zone (DIZ) (Pseudomonas aeruginosa [4]): inactive; diameter of the inhibition zone (DIZ) (Staphylococcus aureus [5]): inactive; diameter of the inhibition zone (DIZ) (Aspergillus niger [6]): inactive; diameter of the inhibition zone (DIZ) (Penicillium chrysogenum [7]): inactive; diameter of the inhibition zone (DIZ) (Penicillium chrysogenum [8]): inactive; diameter of the inhibition zone (DIZ) (Bacillus subtilis [9]): inactive; diameter of the inhibition zone (DIZ) (Pseudomonas aeruginosa [10]): inactive; diameter of the inhibition zone (DIZ) (Aspergillus niger [11]): inactive; diameter of the inhibition zone (DIZ) (Klebsiella pneumoniae [12]): inactive |
| Nn1c(CS(=O)(=O)/C=C/S(=O)(=O)c2ccccc2)nnc1CS(=O)(=O)Nc1ccccc1 | inactive | 26 mm | 23 mm | 24 mm | 17 mm | 21 mm | 21 mm | 26 mm | 23 mm | 26 mm | 18 mm | 24 mm | 28 mm |  |
| O=S(=O)(/C=C/S(=O)(=O)c1ccc(Cl)cc1)Cc1nnc(CS(=O)(=O)Nc2ccc(Cl)cc2)s1 | inactive | 33 mm | 32 mm | 27 mm | 25 mm | 29 mm | 31 mm | 35 mm | 32 mm | 29 mm | 27 mm | 33 mm | 35 mm |  |
| Nn1c(CS(=O)(=O)Nc2ccccc2)nnc1CS(=O)(=O)C1CNN=C1S(=O)(=O)c1ccccc1 (stereo unspecified) | inactive | 17 mm | 15 mm | 15 mm | 12 mm | 13 mm | 13 mm | 17 mm | 14 mm | 17 mm | 14 mm | 15 mm | 19 mm |  |
| Nn1c(CS(=O)(=O)Nc2ccccc2)nnc1CS(=O)(=O)c1c[nH]nc1S(=O)(=O)c1ccccc1 | inactive | 24 mm | 21 mm | 19 mm | 15 mm | 19 mm | 19 mm | 23 mm | 20 mm | 23 mm | 17 mm | 23 mm | 26 mm |  |
| O=S(=O)(/C=C/S(=O)(=O)c1ccccc1)Cc1nnc(CS(=O)(=O)Nc2ccccc2)s1 | inactive | 24 mm | 21 mm | 22 mm | 16 mm | 19 mm | 19 mm | 24 mm | 21 mm | 24 mm | 17 mm | 22 mm | 26 mm |  |
